Consider five molecules from ChEMBL document CHEMBL5380847, “Expanding the Paradigm of Structure-Based Drug Design: Molecular Dynamics Simulations Support the Development of New Pyridine-Based Protein Kinase C-Targeted Agonists” (J Med Chem, 2023).

Activity calls are given as the source filed them. No cut-off for these calls is given here.

One experiment concerns Cardiac fibroblast. In words: Inhibition of PKC-mediated ERK1/2 phosphorylation in neonatal mouse Cardiac fibroblast cells incubated for 30 mins in presence of PKC inhibitor Go6983 by Alphalisa analysis. The experiment is classed as cell-based. Summed up:
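Neonatal mouse cardiac fibroblasts were pretreated, or not, with the PKC inhibitor Gö6983 (1 μM). Cells were then exposed for 30 min to compounds at 10 μM (PMA at 10 nM). Total and phospho-ERK1/2 in lysates were quantified by Alpha technology and normalized to DMSO control. Values are mean + SEM (N = 3), analysed by randomized block ANOVA with Dunnett's post hoc test.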
On the technique in general: Alpha assays give light when donor and acceptor beads are brought close together.

Experiment [1] has as its system Fibroblast of cardiac tissue. The experiment can be described thus: Effect on PKCdelta expression level in neonatal mouse Cardiac fibroblast cells at 10 uM measured for 24 hrs by Western blot analysis. Format: functional, cell-based. Summed up:
(§1)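 Neonatal mouse cardiac fibroblasts were treated with 10 μM compound for 24 h and then lysed. Total protein was extracted, and PKCα, -δ and -ϵ levels were analysed by Western blotting. Levels were normalized to vehicle control (0.1% DMSO). Values are mean + SEM of N = 3 independent experiments.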
On the technique in general: A western blot detects proteins with antibodies after separation by electrophoresis.

Experiment [2] has as its target Protein kinase C alpha type (Homo sapiens) (UniProt P17252). In words: Displacement of [3H]-PDBu-from full length human recombinant PKCalpha expressed in baculovirus infected Sf9 cells incubated for 10 mins by microbeta liquid scintillation counter analysis. The settings on record: filed as agonist, dose 1-30 µM.
Experiment [3] deals with Fibroblast of cardiac tissue. In words: Effect on PKCepsilon expression level in neonatal mouse Cardiac fibroblast cells at 10 uM measured for 24 hrs by Western blot analysis. Format: functional, cell-based. A digest of the protocol:
as §1

Another experiment relates to DU-145. The experiment can be described thus: Anticancer activity against human DU-145 cells assessed as reduction in cell viability at 0.03 to 30 uM measured after 24 hrs by MTT assay. The experiment is classed as functional, cell-based. The settings on record: dose 0.03-30 µM. Summed up:
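DU145 human prostate cancer cells were exposed for 24 h to compounds at 0.3, 3.0 and 30 μM, with 0.03 μM added for the reference. Viability was read by MTT and expressed as percent of vehicle control (0.1% DMSO). Values are mean + SEM of N = 3–4 independent experiments.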

Experiment [4] deals with Fibroblast of cardiac tissue. The experiment can be described thus: Effect on PKCalpha expression level in neonatal mouse Cardiac fibroblast cells at 10 uM measured for 24 hrs by Western blot analysis. Format: functional, cell-based. A digest of the protocol: as §1
The target in experiment [5] is Protein kinase C alpha type (Homo sapiens) (UniProt P17252). The experiment can be described thus: Displacement of [3H]-PDBu-from full length human recombinant PKCalpha expressed in baculovirus infected Sf9 cells at 1 to 30 uM incubated for 10 mins by microbeta liquid scintillation counter analysis. Conditions: dose 1-30 µM.

For the molecule `CN(Cc1cccc(C(F)(F)F)c1)C(=O)c1cc(CO)cc(C(=O)N(C)Cc2cccc(C(F)(F)F)c2)n1`, the inhibition entry with Cardiac fibroblast is “Active”. Further, the outcome (in experiment [1]; in experiment [3]; with DU-145; in experiment [4]) was inactive. In experiment [2], the Activity result was “Dose-Dependent Effect”.

For `CCCCC(CC)OC(=O)c1cc(CO)cc(C(=O)OC(CC)CCCC)n1` (stereo unspecified), the outcome (in experiment [1]; in the experiment on DU-145) was inactive. Besides, the Activity result in experiment [2] was “Dose-Dependent Effect”.

Consider `O=C(OCc1cccc(C(F)(F)F)c1)c1cc(CO)cc(C(=O)OCc2cccc(C(F)(F)F)c2)n1`, for which the result (in experiment [5]; in the experiment with DU-145) was inactive.

On to `CCCCCCCCNC(=O)c1cc(CO)cc(C(=O)NCCCCCCCC)n1`, for which the result in the experiment on DU-145 was inactive.

In the case of `O=C(OCc1cccc(C(F)(F)F)c1)c1cc(CO)cc(C(=O)OCc2cccc(C(F)(F)F)c2)c1`, the inhibition entry in the experiment on Cardiac fibroblast was “Active”. The outcome in experiment [1], in experiment [3] and in experiment [4] was inactive.
